Measurements taken from ChEMBL document CHEMBL4152296, “Synthesis, biological evaluation and molecular modeling of novel azaspiro dihydrotriazines as influenza virus inhibitors targeting the host factor dihydrofolate reductase (DHFR)” (Eur J Med Chem, 2018).
Activity calls are given as the source filed them. No cut-off for these calls is given here.

What was measured:
[1] = tested on: Vesicular stomatitis virus; experiment: Antiviral activity against Vesicular stomatitis virus infected in human HEL299 cells assessed as inhibition of virus-induced cytopathic effect after 3 to 6 days by MTS assay; assay type: functional, organism-based
[2] = tested on: MDCK; experiment: Cytotoxicity against MDCK cells assessed as reduction in cell viability measured after 3 to 6 days by MTS assay; assay type: cell-based, Canis lupus familiaris; settings: dog
Outline: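 Mock-infected MDCK plates were run in parallel (FCS-free Ultra MDCK medium with TPCK-trypsin) with serial five-fold dilutions up to […], 35 °C for 3–6 days. CC50 was interpolated from semi-log dose-response curves; mean of two or three experiments.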

[3] = Selectivity index, ratio of CC50 for MDCK cells to EC50 for Influenza B virus B/Ned/537/05 infected in MDCK cells; assay type: toxicity, cell-based; settings: dog, read-out: Ratio CC50/EC50
Outline: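 Selectivity index for influenza B in MDCK was calculated as MTS-based CC50 divided by MTS-based EC50, both measured in parallel in the same assay.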

[4] = Cytotoxicity against MDCK cells assessed as alterations in normal cell morphology measured after 3 to 6 days by microscopic analysis; assay type: cell-based, Canis lupus familiaris; settings: dog
Outline: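 Uninfected MDCK cultures in FCS-free Ultra MDCK medium with trypsin received five-fold compound dilutions (up to […]) for 3–6 days at 35 °C. Microscopy scored morphology, and MCC was taken as the lowest concentration causing minimal rounding, shrinking or lysis.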

[5] = tested on: Vaccinia virus; experiment: Antiviral activity against Vaccinia virus infected in human HEL299 cells assessed as inhibition of virus-induced cytopathic effect after 3 to 6 days by MTS assay; assay type: functional, organism-based; settings: Orthopoxvirus vaccinia
[6] = tested on: Human respirovirus 3; experiment: Antiviral activity against Parainfluenza virus 3 infected in African green monkey Vero cells assessed as inhibition of virus-induced cytopathic effect after 3 to 6 days by MTS assay; assay type: functional, organism-based
[7] = tested on: Mammalian orthoreovirus 1; experiment: Antiviral activity against Reovirus-1 infected in African green monkey Vero cells assessed as inhibition of virus-induced cytopathic effect after 3 to 6 days by MTS assay; assay type: functional, organism-based
[8] = tested on: Influenza A virus; experiment: Antiviral activity against Influenza A virus (A/Puerto Rico/8/34(H1N1)) infected in MDCK cells assessed as protection against virus-induced reduction in cell viability after 3 to 6 days by MTS assay; assay type: functional, organism-based; settings: A/Puerto Rico/8/1934(H1N1)
Outline: (§1)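 MDCK cells seeded at 9000/well and infected one day later (semiconfluent) with 100 CCID50 virus. Medium was FCS-free Ultra MDCK with 2 μg/mL TPCK-trypsin. Serial five-fold compound dilutions (top 100 μM) were added with the virus, followed by 3–6 days at 35 °C. MTS read-out gave % protection versus virus and mock controls. EC50 was interpolated from semi-log curves; mean of two or three experiments.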

[9] = target: T1, Dihydrofolate reductase (Homo sapiens, UniProt P00374); experiment: Binding affinity to human recombinant DHFR using dihydrofolate as substrate after 180 secs by spectrophotometric method
T1 sequence (P00374 whole entry): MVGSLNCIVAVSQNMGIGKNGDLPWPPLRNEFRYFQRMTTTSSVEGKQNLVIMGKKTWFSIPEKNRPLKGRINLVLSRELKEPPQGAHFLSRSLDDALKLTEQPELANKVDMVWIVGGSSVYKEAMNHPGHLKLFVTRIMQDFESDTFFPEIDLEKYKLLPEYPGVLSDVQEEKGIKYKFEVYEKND
Outline: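 Recombinant human DHFR (0.42 μM) in TES buffer with inhibitor, 60 μM DHF, and 120 μM NADPH added last to start the reaction. Absorbance at 340 nm was followed for 180 s. Six concentrations (1–32 μM) were run in duplicate. IC50 came from Dixon plots assuming competitive inhibition. Ki = IC50/(1+[S]/Km), with DHF Km 5 μM.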

[10] = tested on: Human adenovirus 2; experiment: Antiviral activity against Human adenovirus type 2 infected in human HEL299 cells assessed as inhibition of virus-induced cytopathic effect after 3 to 6 days by MTS assay; assay type: functional, organism-based
[11] = tested on: Coxsackievirus B4; experiment: Antiviral activity against Coxsackie B4 virus infected in human HeLa cells assessed as inhibition of virus-induced cytopathic effect after 3 to 6 days by MTS assay; assay type: functional, organism-based
[12] = tested on: Yellow fever virus; experiment: Antiviral activity against Yellow fever virus infected in African green monkey Vero cells assessed as inhibition of virus-induced cytopathic effect after 3 to 6 days by MTS assay; assay type: functional, organism-based
[13] = tested on: Sindbis virus; experiment: Antiviral activity against Sindbis virus infected in African green monkey Vero cells assessed as inhibition of virus-induced cytopathic effect after 3 to 6 days by MTS assay; assay type: functional, organism-based
[14] = tested on: Punta Toro virus; experiment: Antiviral activity against Punta Toro virus infected in African green monkey Vero cells assessed as inhibition of virus-induced cytopathic effect after 3 to 6 days by MTS assay; assay type: functional, organism-based
[15] = Selectivity index, ratio of MCC for human HeLa cells to EC50 for Respiratory syncytial virus Long infected in human HeLa cells; assay type: toxicity, cell-based; settings: read-out: Selectivity Index
Outline: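 Selectivity index for RSV Long in HeLa was calculated as microscopic MCC divided by CPE-based microscopic EC50 from parallel infected and mock-infected cultures.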

[16] = tested on: Influenza B virus; experiment: Potency index, ratio of ribavirin EC50 to compound EC50 for Influenza B virus B/Ned/537/05 infected in MDCK cells; assay type: functional
[17] = tested on: Human alphaherpesvirus 2; experiment: Antiviral activity against Herpes simplex virus type 2 infected in human HEL299 cells assessed as inhibition of virus-induced cytopathic effect after 3 to 6 days by MTS assay; assay type: functional, organism-based
[18] = tested on: Respiratory syncytial virus; experiment: Potency index, ratio of ribavirin EC50 to compound EC50 for Respiratory syncytial virus Long infected in human HeLa cells; assay type: functional
[19] = tested on: Respiratory syncytial virus; experiment: Antiviral activity against Respiratory syncytial virus Long infected in human HeLa cells assessed as inhibition of virus-induced cytopathic effect after 3 to 6 days by MTS based microscopy; assay type: functional, organism-based
[20] = tested on: Influenza B virus; experiment: Antiviral activity against Influenza B virus B/Ned/537/05 infected in MDCK cells assessed as protection against virus-induced reduction in cell viability after 3 to 6 days by MTS assay; assay type: functional, organism-based; settings: B/Ned/537/05, MDCK; outline: as §1
[21] = tested on: Human coronavirus 229E; experiment: Antiviral activity against Human coronavirus 229E infected in human HEL299 cells assessed as inhibition of virus-induced cytopathic effect after 3 to 6 days by MTS assay; assay type: functional, organism-based
[22] = tested on: Human immunodeficiency virus; experiment: Antiviral activity against HIV; assay type: functional, organism-based
[23] = tested on: Human alphaherpesvirus 1; experiment: Antiviral activity against Herpes simplex virus type 1 infected in human HEL299 cells assessed as inhibition of virus-induced cytopathic effect after 3 to 6 days by MTS assay; assay type: functional, organism-based
[24] = tested on: Vero; experiment: Cytotoxicity against African green monkey Vero cells assessed as reduction in cell viability measured after 3 to 6 days by MTS assay; assay type: cell-based; settings: chlorocebus sabaeus
[25] = Cytotoxicity against human HeLa cells assessed as alterations in normal cell morphology measured after 3 to 6 days by microscopic analysis; assay type: cell-based
Outline: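 Mock-infected HeLa cultures in 2% FCS medium received serial five-fold dilutions […] for 3–6 days at 37 °C. MCC was the lowest concentration giving microscopically visible minimal change in cell morphology (rounding, shrinking, lysis).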

[26] = tested on: West Nile virus; experiment: Antiviral activity against West Nile virus after 2 days by luminometric method; assay type: functional, organism-based; settings: 48 h
[27] = Selectivity index, ratio of CC50 for human Lunet cells to EC50 for Hepatitis C virus; assay type: toxicity; settings: read-out: Ratio CC50/EC50
[28] = tested on: Hepatitis C virus; experiment: Antiviral activity against Hepatitis C virus after 2 days by luminometric method; assay type: functional, organism-based, Hepacivirus hominis; settings: 48 h
[29] = tested on: Human immunodeficiency virus; experiment: Antiviral activity against HIV after 2 days by luminometric method; assay type: functional, organism-based; settings: Human immunodeficiency virus 1, 48 h
[30] = Selectivity index, ratio of CC50 for human Lunet cells to EC50 for DENV; assay type: toxicity; settings: read-out: Ratio CC50/EC50
[31] = Selectivity index, ratio of CC50 for human Lunet cells to EC50 for West Nile virus; assay type: toxicity; settings: read-out: Ratio CC50/EC50
[32] = Selectivity index, ratio of CC50 for human Lunet cells to EC50 for HIV; assay type: toxicity; settings: read-out: Ratio CC50/EC50
[33] = tested on: Dengue virus; experiment: Antiviral activity against DENV after 2 days by luminometric method; assay type: functional, organism-based; settings: 48 h

Compound | Activity [1] | CC50 [2] | MCC [4] | Activity [5] | Activity [6] | Activity [7] | EC50 [8] | Ki [9] | Activity [10] | Activity [11] | Activity [12] | Activity [13] | Activity [14] | Activity [17] | EC50 [19] | EC50 [20] | Activity [21] | Activity [22] | Activity [23] | Activity [24] | further results
Cc1ccc(C(=O)N2CCC3(CC2)N=C(N)N=C(N)N3c2cccc(Cl)c2)cc1 | inactive | 18000 nM | ≥ 800 nM | inactive | inactive | inactive | > 100000 nM | 640 nM | inactive | inactive | inactive | inactive | inactive | inactive | 400 nM | 290 nM | inactive | inactive | inactive | Non-Toxic | selectivity ratio [3]: 62; selectivity ratio [15]: 250; Ratio EC50 [16]: 11; Ratio EC50 [18]: 15; MCC [25]: ≥ 100 µM
Cc1cn(-c2ccc(NC(=O)Nc3ccccc3C)cc2)nn1 |  |  |  |  |  |  |  |  |  |  |  |  |  |  |  |  |  |  |  |  | EC50 [26]: 970 to 16500 nM; selectivity ratio [27]: 162; EC50 [28]: 970 to 16500 nM; EC50 [29]: 970 to 16500 nM; selectivity ratio [30]: 162; selectivity ratio [31]: 162; selectivity ratio [32]: 162; EC50 [33]: 970 to 16500 nM
CCS(=O)(=O)N1CCC2(CC1)N=C(N)N=C(N)N2CCOC | inactive | > 100000 nM | > 100000 nM | inactive | inactive | inactive | > 100000 nM | 1400 nM | inactive | inactive | inactive | inactive | inactive | inactive | > 100000 nM | 3000 nM | inactive | inactive | inactive | Non-Toxic | MCC [25]: > 100 µM
NC1=NC2(CCN(C(=O)Nc3ccc(F)cc3)CC2)N(c2cccc(Cl)c2)C(N)=N1 | inactive | 51000 nM | ≥ 160 nM | inactive | inactive | inactive | > 100000 nM | 530 nM | inactive | inactive | inactive | inactive | inactive | inactive | 1800 nM | 190 nM | inactive | inactive | inactive | Non-Toxic | selectivity ratio [3]: 268; selectivity ratio [15]: 56; Ratio EC50 [18]: 3; MCC [25]: ≥ 100 µM
